# This is a sample that favours compounds with a hit; in the whole collection about 2.5% have one here.
# GSTO1 inh: blocks human GSTO1 in RBBP9 counter-screen | P78417 | recombinant GSTO1, activity-based probe fluorescence polarization | inhibition, % at 5.96 µM | 300,000 tested, 1.1% active | AID 1974;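 active = inhibition above the campaign mean inhibition plus 3 SD, cut at about 35% in these data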;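 also: 0% = GSTO1-1 with DMSO and 100% = wells lacking GSTO1-1 enzyme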
# PRMT1 inh: PRMT1 (human) inhibition, primary screen. Q99873. recombinant PRMT1, activity-based probe fluorescence polarization. inhibition, % at 2.79 µM. 370,000 tested, 1.3% active;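 active = inhibition above about 21% made by adding two undisclosed values, limit read from the data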
# TDP2 inh: blocks human TDP2 phosphodiesterase activity; 370,000 tested, 0.34% active; inhibition, % at 12.8 µM; AID 720702; recombinant TDP2, T5PNP hydrolysis, p-nitrophenol absorbance 415 nm; O95551;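 active = inhibition above the mean of all tested compounds plus 3 SD, set per campaign, cut at about 25% in these data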;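 also: 0% = DMSO with enzyme and 100% = buffer with substrate but no TDP2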
#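 Assay system: Recombinant human TDP2 | Quantity: 120 nM TDP2 per well | Incubation: 2 h at 37 °C | Signal: Epi absorbance | Evaluation: Percent inhibition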
# CTSL1 counter: blocks F. hepatica cathepsin L1 in PFM18AAP counter-screen | recombinant F. hepatica cathepsin L1, Z-Leu-Arg-MCA fluorescence | inhibition, % at 5.96 µM | 300,000 tested, 0.49% active | AID 1906;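 active = inhibition above the mean of all tested compounds plus 3 SD, set per screening campaign, cut at about 17% in these data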;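 also: 0% = plate median of test compound wells and 100% = 1 µM Z-Phe-Ala-diazomethylketone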
# PAD4 FP inh: blocks human protein arginine deiminase 4. Q9UM07. 330,000 tested, 0.41% active. AID 485272. inhibition, % at 6.36 µM. recombinant PAD4, RCA probe fluorescence polarization;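 active = percent inhibition above a cutoff equal to the mean of all tested compounds plus 3 SD, cut at about 15% in these data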;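 also: 0% = PAD4 with RCA probe and DMSO and 100% = probe without PAD4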
# Target sequence (Q9UM07 whole entry, looked up): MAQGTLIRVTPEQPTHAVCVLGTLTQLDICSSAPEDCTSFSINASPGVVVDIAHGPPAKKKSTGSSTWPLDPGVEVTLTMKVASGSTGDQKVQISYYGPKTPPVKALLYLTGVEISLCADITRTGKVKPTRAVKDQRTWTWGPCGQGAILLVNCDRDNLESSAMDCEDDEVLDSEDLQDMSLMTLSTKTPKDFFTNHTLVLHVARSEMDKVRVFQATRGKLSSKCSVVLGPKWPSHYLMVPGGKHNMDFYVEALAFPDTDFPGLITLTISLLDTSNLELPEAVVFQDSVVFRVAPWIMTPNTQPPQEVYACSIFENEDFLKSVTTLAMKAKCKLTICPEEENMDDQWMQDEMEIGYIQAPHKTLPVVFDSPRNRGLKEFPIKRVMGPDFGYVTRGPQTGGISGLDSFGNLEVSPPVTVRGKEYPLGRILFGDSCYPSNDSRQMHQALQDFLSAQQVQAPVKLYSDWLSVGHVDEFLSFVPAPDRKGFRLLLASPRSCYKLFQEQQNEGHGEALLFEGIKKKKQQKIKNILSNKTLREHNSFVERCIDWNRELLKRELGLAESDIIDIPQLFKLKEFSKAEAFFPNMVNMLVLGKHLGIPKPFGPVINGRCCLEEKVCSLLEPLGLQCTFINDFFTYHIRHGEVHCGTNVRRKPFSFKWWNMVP
# An asterisk follows results filed as active; / = no result shown.
SMILES,GSTO1 inh,PRMT1 inh,TDP2 inh,CTSL1 counter,PAD4 FP inh
COc1ccccc1C(c1c(O)nc(SC)[nH]c1=O)c1c(O)nc(SC)[nH]c1=O,2.3,8.3,-4.3,-1.1,-0.1
CCOC(=O)c1cc(C#N)c(SCC(=O)O)[nH]c1=O,-2.2,4.0,-17.8,1.8,-1.6
COC(=O)C1=C(C)Nc2[nH]c(=S)[nH]c(=O)c2C1c1ccc(O)cc1 (stereo unspecified),12.6,24.6*,-10.5,2.5,-0.5
CN1/C(=C\C=Nc2ccc3ccccc3c2)C(C)(C)c2ccccc21,7.4,/,/,1.6,-5.3
CC(C)NC[C@H](O)COc1cccc2[nH]ccc12,0.0,1.1,-2.5,86.4*,-0.2
CC1CCCCC1N(C(=O)c1cc(C2CC2)on1)C1CCCCC1 (stereo unspecified),/,5.3,0.1,/,/
CC(C)C[C@H](NC(=O)OC(C)(C)C)C(=O)N[C@@H](CO)[C@H](O)[C@@H]1C[C@@H]1C(=O)NC1CC1,9.5,0.0,-3.0,19.7*,-0.8
CN(C)CCCN(C(=O)c1ccc(S(=O)(=O)N2CCc3ccccc32)cc1)c1nc2ccc(F)cc2s1,-0.3,23.1*,9.5,0.8,2.2
Cc1ccc2c(c1)C1CS(=O)(=O)N(Cc3ccc(F)cc3)CN1C2 (stereo unspecified),/,1.6,2.0,/,/
O=C(CSc1nc2[nH]c(=O)cc(O)c2s1)Nc1nncs1,/,-2.5,15.9,/,/
O=C(O)CCN1C(=O)/C(=C/c2ccc(F)cc2F)SC1=S,/,13.3,5.6,/,/
CN(C)CCCN(C(=O)c1ccc(S(=O)(=O)N2CCc3ccccc32)cc1)c1nc2ccc(Cl)cc2s1,-10.4,27.2*,10.3,0.3,8.7
Cc1ccc(/C=N\NC(=O)/C(=C\Nc2nccc(C)n2)NC(=O)c2ccccc2)cc1,1.8,-1.3,2.3,21.9*,-3.4
COc1ccc(C(=O)/C=C(\C)Nc2ccc3c(c2)OCO3)cc1,8.0,21.6*,-3.9,0.9,-1.4
CCC[C@H]1[C@@H](NC(=O)C#Cc2ccccc2)CC[C@@]23CCCN2C(=O)CCC[C@@H]13,/,-3.9,8.0,/,/
COc1cccc(N2C(=O)N(c3ccccc3Cl)C3CS(=O)(=O)CC32)c1 (stereo unspecified),6.0,0.8,-6.8,17.4*,-0.6
O=C(Nc1ccccc1SC(=O)c1ccccc1)c1ccccc1,/,93.5*,-2.5,/,/
O=C(O[C@@H]1OC2COC(=O)c3cc(O)c(O)c(O)c3-c3c(cc(O)c(O)c3O)C(=O)O[C@@H]([C@H]1O)[C@@H]2O)c1cc(O)c(O)c(O)c1,73.4*,/,/,-1.6,10.2
CC1OC(Nc2ccc(N=Nc3ccccc3)cc2)C(O)C(O)C1O (stereo unspecified),-5.3,-0.9,-5.6,6.0,-3.8
Clc1ccc(C2Nc3cccc4cccc(c34)N2)cc1,35.3*,8.9,0.6,3.5,1.5
COC(=O)c1cccc(Cn2ccc3ccc(-c4ccc5ccn(C(=O)c6cccc(OC)c6)c5c4)cc32)c1,/,4.0,4.1,/,/
O=C(CSc1nc2ccccc2c(=O)n1-c1ccc(Cl)cc1)NNC(=S)Nc1ccccc1,/,5.3,8.4,/,/
O=c1oc2ccccc2c(O)c1CN1CCCCC1,-68.6,-3.7,6.2,3.7,-2.1
O=C(/C=C/c1ccc(-c2ccccc2[N+](=O)[O-])o1)c1ccc(Br)cc1,9.8,19.2,13.8,0.6,-14.1
COc1ccc(CCNC(=O)CSC(=O)c2ccccc2)cc1OC,5.3,22.4*,3.5,1.1,6.5
SMILES,GSTO1 inh,PRMT1 inh,TDP2 inh,CTSL1 counter,PAD4 FP inh
CCN(CC(=O)Nc1ccc(NC(C)=O)cc1)C(=O)c1ccc(N2CCC(C)CC2)c([N+](=O)[O-])c1,/,-8.0,7.0,/,1.2
CCOC(=O)C1=C(c2ccccc2)N=c2s/c(=C\c3ccco3)c(=O)n2C1c1cccs1 (stereo unspecified),10.3,23.2*,-1.4,-2.6,-4.3
Cc1cc(C)nc(NC(=O)/C=C/c2ccc(Cl)cc2Cl)c1,-1.9,-1.1,-2.1,19.1*,8.6
O=C1C(=Cc2ccco2)CCCC1=Cc1ccco1,/,28.9*,-1.9,/,/
COC(=O)[C@]12C[C@H](CC(=O)NCc3ccc(OC)c(OC)c3)C(=O)N(Cc3ccc(Cl)cc3Cl)C1=C[C@H](COCc1ccccc1)O[C@@H]2C,/,-1.8,2.1,/,/
Cc1ccc(C(=O)CC(=O)c2ccccc2)cc1,1.5,0.1,-3.2,2.1,-1.5
COc1ccc(C(=O)CCN2CCCC(C)C2)cc1 (stereo unspecified),-7.5,24.6*,-10.6,6.1,2.6
O=C(CSc1nccn(-c2ccc(F)c(F)c2)c1=O)NC1CCCC1,/,20.4,-6.8,/,/
O=C(CCN1C(=O)S/C(=C\c2ccccc2)C1=O)Nc1ccc(O)cc1C(=O)O,10.3,9.8,2.5,3.4,-2.6
COc1cc(-n2c(C)nc3cc(C(=O)N4CCN(C(C)=O)CC4)ccc32)cc(OC)c1OC,/,2.0,3.2,/,/
COc1c2c(c(C)c3c1C(=O)OC3)O[C@@]1(C)CC[C@@]3(O)C(C)(C)OC(=O)CC[C@]3(C)[C@H]1C2,6.9,2.3,0.4,25.3*,2.4
Cc1ccc(-c2cc(-c3ccccc3Cl)c(C#N)c(N)n2)o1,1.0,22.0*,1.2,9.2,-15.1
COc1ccc(OC)c(NC(=O)COC(=O)/C=C/c2ccccc2Cl)c1,13.6,2.2,-10.5,-15.5,-11.2
COc1ccc(CCC[C@H](CCC(=O)N(c2ccccc2)c2ccccc2)CCc2ccccc2)cc1,/,-2.5,8.8,/,/
C/C=C/C=C\C(=O)Nc1cccc(C2=NOC3(C2)C[C@@H](C(N)=O)N(C(=O)c2cc([N+](=O)[O-])cc([N+](=O)[O-])c2)C3)c1 (stereo partly specified),6.1,23.2*,-7.4,-1.9,1.8
CCOC(=O)[C@@]12CN(C(=O)OC(C)(C)C)CC=C1N(Cc1ccc(OC)cc1)C(=O)[C@H]2CC(=O)NCCCOC,/,2.4,1.8,/,/
O=C(CSc1nnc(C2CCCCC2)o1)N1CCCCC1,-4.3,2.8,-4.6,22.7*,-1.9
CN(C)c1ccc(C(=O)Nc2nnc(-c3ccc(Cl)cc3)o2)cc1,35.7*,-2.5,-8.0,4.6,6.4
COCc1c(C(=O)OCc2nc(N)nc(Nc3ccccc3C)n2)oc2ccccc12,-3.9,1.1,5.0,17.4*,5.6
CC(NS(=O)(=O)c1ccccc1)C(c1cccs1)N1CCOCC1 (stereo unspecified),-2.2,-1.2,7.6,79.4*,3.5
COc1ccc(CN(CCC(c2ccccc2)c2ccco2)C(=O)c2ccco2)cc1 (stereo unspecified),1.7,2.2,7.9,23.4*,-3.5
O=S(=O)(CC1NCCc2ccccc21)NCCc1ccccc1 (stereo unspecified),/,4.3,1.2,/,/
CCCCCC[C@@H](CC)CN(C(=O)Oc1ccccc1)c1ccccc1,/,7.1,1.3,/,/
Cc1csc(N=Cc2ccc([N+](=O)[O-])o2)n1,/,23.2*,4.0,/,/
FC(F)(F)c1cc(CNC2CCC23CCC(c2ccccc2)CC3)ccc1Cl (stereo unspecified),/,-1.8,1.4,/,/
COc1ccc(/C=C2\SC(=S)N(C(Cc3ccccc3)C(=O)O)C2=O)cc1 (stereo unspecified),/,3.4,-17.2,/,/
